Assay results from ChEMBL document CHEMBL4043299, “Repurposing a Library of Human Cathepsin L Ligands: Identification of Macrocyclic Lactams as Potent Rhodesain and Trypanosoma brucei Inhibitors” (J Med Chem, 2018).
pIC50, pKi: −log10 of the molar value. Activity calls are given as the source filed them. The rule behind the calls is not given here.

Key:
Rhodesain = Rhodesain (Trypanosoma brucei rhodesiense, UniProt Q95PM0); experiment: Inhibition of Trypanosoma brucei rhodesiense rhodesain using Cbz-Phe-Arg-AMC as substrate by fluorimetric method
In short: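 Fluorescence-based protease assay. IC50 was converted to Ki by the Cheng-Prusoff equation. Values are the average of two measurements, each run in duplicate.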

Procathepsin L = Procathepsin L (Homo sapiens, UniProt P07711); experiment: Inhibition of human CatL using Cbz-Phe-Arg-AMC as substrate measured over 30 mins by fluorimetric method
[1] = system: Trypanosoma brucei rhodesiense; experiment: Antitrypanosomal activity against bloodstream form of Trypanosoma brucei rhodesiense STIB 900 assessed as parasite growth inhibition after 72 hrs by Alamar blue assay; assay type: functional
In short: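 T. b. rhodesiense STIB900 bloodstream trypomastigotes; cell-growth inhibition read by Alamar blue; IC50 as average of at least 2 measurements.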

[2] = Selectivity index, ratio of Ki for human CatL to Ki for Trypanosoma brucei rhodesiense rhodesain
In short: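 Ki from IC50 via Cheng–Prusoff in fluorescence-based protease assay; index = Ki(hCatL)/Ki(RD); Ki as average of two measurements, each in duplicate.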

L6 = experiment: Cytotoxicity against rat L6 cells after 72 hrs by Alamar blue assay; assay type: cell-based
In short: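 Rat skeletal myoblast L6 cells, growth inhibition; IC50 as average of at least 2 measurements.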

[3] = Selectivity index, ratio of IC50 for rat L6 cells to IC50 for bloodstream form of Trypanosoma brucei rhodesiense STIB 900; assay type: toxicity; settings: for selectivity ratio: L6 cells, read-out: Ratio IC50
In short: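 Ratio of L6 cell IC50 to T. b. rhodesiense STIB900 trypomastigote IC50.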

[4] = system: Trypanosoma brucei rhodesiense; experiment: Antitrypanosomal activity against bloodstream form of Trypanosoma brucei rhodesiense STIB 900 assessed as parasite growth inhibition incubated for 24 to 48 hrs followed by 72 hrs recovery by Alamar blue assay; assay type: functional
[5] = Trypanosoma brucei, STIB 900, 72 h

Chain of Rhodesain (Q95PM0 whole entry): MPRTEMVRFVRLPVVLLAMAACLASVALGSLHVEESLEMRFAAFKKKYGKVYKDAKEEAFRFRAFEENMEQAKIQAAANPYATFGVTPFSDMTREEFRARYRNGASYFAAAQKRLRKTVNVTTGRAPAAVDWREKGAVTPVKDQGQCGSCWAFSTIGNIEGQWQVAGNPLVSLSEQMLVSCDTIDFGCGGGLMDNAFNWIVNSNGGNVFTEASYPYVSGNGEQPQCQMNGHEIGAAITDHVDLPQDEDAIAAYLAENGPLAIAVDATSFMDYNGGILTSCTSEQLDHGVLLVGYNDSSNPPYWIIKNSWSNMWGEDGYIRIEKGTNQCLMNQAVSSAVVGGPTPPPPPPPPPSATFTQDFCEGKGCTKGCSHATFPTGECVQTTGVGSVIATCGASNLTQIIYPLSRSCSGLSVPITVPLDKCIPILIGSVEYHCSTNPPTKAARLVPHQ
Chain of Procathepsin L (P07711 whole entry): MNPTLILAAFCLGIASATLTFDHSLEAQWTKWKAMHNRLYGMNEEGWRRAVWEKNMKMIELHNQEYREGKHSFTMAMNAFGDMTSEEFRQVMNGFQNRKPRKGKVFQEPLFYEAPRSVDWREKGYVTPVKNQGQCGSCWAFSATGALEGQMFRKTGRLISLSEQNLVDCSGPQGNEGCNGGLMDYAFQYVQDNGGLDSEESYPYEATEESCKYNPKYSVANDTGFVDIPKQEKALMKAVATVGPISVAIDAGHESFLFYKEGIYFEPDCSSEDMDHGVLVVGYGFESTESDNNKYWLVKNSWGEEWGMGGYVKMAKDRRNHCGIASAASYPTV

| Compound | pKi (Rhodesain) | pKi (Procathepsin L) | pIC50 [1, 5] | Ratio Ki [2] | pIC50 (L6; Rattus norvegicus, L6, 72 h) | selectivity ratio [3] | growth inhibition (GI) [4] | pIC50 [1] | pIC50 (L6; l6) | Ratio IC50 [3] |
| --- | --- | --- | --- | --- | --- | --- | --- | --- | --- | --- |
| N#CC1(NC(=O)[C@@H]2Cc3ccc(c(Cl)c3)OC/C=C/CCn3nc(cc3-c3ccccc3)C(=O)N2)CC1 | 8.28 | 7.25 | 9.22 | 11 | 4.40 | 66700 | – | – | – | – |
| N#CC1(NC(=O)[C@@H]2Cc3ccc(c(Cl)c3)OC/C=C/COc3c(F)cc(F)cc3C(=O)N2)CC1 | – | – | – | – | – | – | Active | – | – | – |
| N#CC1(NC(=O)[C@@H]2Cc3ccc(c(-c4cccnc4)c3)OCCCCOc3cc(C(F)(F)F)ccc3C(=O)N2)CC1 | 6.12 | 6.08 | 7.74 | 1.1 | 4.14 | 4010 | – | – | – | – |
| Cn1cc(-c2cc3ccc2OCCCCOc2cc(C(F)(F)F)ccc2C(=O)N[C@H](C(=O)NC2(C#N)CC2)C3)cn1 | 6.06 | 6.17 | 7.72 | 0.8 | < 4.00 | – | – | – | – | – |
| N#CC1(NC(=O)[C@@H]2Cc3ccc(c(I)c3)OC/C=C/COc3cc(C(F)(F)F)ccc3C(=O)N2)CC1 (mixture of isomers) | 8.06 | 8.25 | 6.52 | 0.6 | 4.52 | 101 | – | – | – | – |
| N#CC1(NC(=O)[C@@H]2Cc3ccc(c(Cl)c3)OC/C=C/Cn3cccc(c3=O)C(=O)N2)CC1 | < 4.70 | < 4.70 | 4.32 | – | < 4.00 | – | – | – | – | – |
| N#CC1(NC(=O)[C@@H]2Cc3ccc(c(Cl)c3)OC/C=C/COc3cc4ccccc4cc3C(=O)N2)CC1 (mixture of isomers) | 9.00 | 8.92 | 9.30 | 1.2 | 4.36 | 87600 | – | – | – | – |
| N#CC1(NC(=O)[C@@H]2Cc3ccc(c(Cl)c3)OCC#CCOc3c(F)cc(F)cc3C(=O)N2)CC1 (single isomer, unassigned; atropisomer 1) [listing 1 of 2 here] | – | – | – | 0.3 | – | – | – | – | – | – |
| CC(C)(C)c1cc2nn1CC/C=C/COc1ccc(cc1Cl)C[C@@H](C(=O)NC1(C#N)CC1)NC2=O | 7.74 | 8.64 | 9.22 | 0.1 | 4.41 | 64200 | – | – | – | – |
| N#CC1(NC(=O)[C@@H]2Cc3ccc(c(-c4cncnc4)c3)OCCCCOc3cc(C(F)(F)F)ccc3C(=O)N2)CC1 | < 4.70 | 5.19 | 6.29 | – | < 4.00 | – | – | – | – | – |
| N#CC1(NC(=O)[C@@H]2Cc3ccc(c(Cl)c3)OCC#CCOc3c(F)cc(F)cc3C(=O)N2)CC1 (single isomer, unassigned; atropisomer 2) [listing 1 of 2 here] | – | – | – | 0.3 | – | – | – | – | – | – |
| N#CC1(NC(=O)[C@@H]2Cc3ccc(c(-c4cc[nH]n4)c3)OCCCCOc3ccccc3C(=O)N2)CC1 | 5.96 | 5.96 | 5.91 | 1 | 4.06 | 70 | – | – | – | – |
| N#CC1(NC(=O)[C@@H]2Cc3ccc(c(Cl)c3)OC/C=C/COc3ccc(-c4ccc(F)cc4)cc3C(=O)N2)CC1 (mixture of isomers) | 8.70 | 7.81 | 6.46 | 7.8 | 4.34 | 131 | – | – | – | – |
| N#CC1(NC(=O)[C@@H]2Cc3ccc(c(Cl)c3)OC/C=C/COc3ccccc3C(C(F)(F)F)N2)CC1 (stereo partly specified) | 6.59 | 6.35 | 5.02 | – | – | – | – | – | – | – |
| N#CC1(NC(=O)[C@@H]2Cc3ccc(c(Cl)c3)OC/C=C/COc3cc(C(F)(F)F)ccc3C(=O)N2)CC1 | 7.69 | 8.62 | 8.70 | 0.1 | 4.43 | 18500 | Active | – | – | – |
| N#CC1(NC(=O)[C@@H]2Cc3ccc(c(I)c3)OC/C=C/COc3ccccc3C(=O)N2)CC1 | 8.60 | – | – | – | – | – | – | – | – | – |
| N#CC1(NC(=O)[C@@H]2Cc3ccc(c(-c4cccnc4)c3)OCCCCOc3ccccc3C(=O)N2)CC1 | 6.08 | 6.00 | 5.71 | 1.2 | < 4.00 | – | – | – | – | – |
| N#CC1(NC(=O)[C@@H]2Cc3ccc(c(Cl)c3)OCC#CCOc3c(F)cc(F)cc3C(=O)N2)CC1 (single isomer, unassigned; atropisomer 2) [listing 2 of 2 here] | 8.32 | 8.92 | – | – | – | – | – | 8.40 | 4.33 | 11775 |
| N#CC1(NC(=O)[C@@H]2Cc3ccc(c(I)c3)OCCCCOc3cc(C(F)(F)F)ccc3C(=O)N2)CC1 | 7.24 | 8.24 | 7.52 | 0.1 | 4.25 | 1890 | – | – | – | – |
| CS(=O)(=O)c1ccc2c(c1)C(=O)N[C@H](C(=O)NC1(C#N)CC1)Cc1ccc(c(Cl)c1)OC[C@H]1O[C@@H]1CO2 (mixture of isomers) | 6.87 | 8.34 | 4.77 | 0.03 | 4.07 | 5 | – | – | – | – |
| N#CC1(NC(=O)[C@@H]2Cc3ccc(c(Cl)c3)OCC#CCOc3c(F)cc(F)cc3C(=O)N2)CC1 (single isomer, unassigned; atropisomer 1) [listing 2 of 2 here] | 7.09 | 7.62 | 8.10 | – | 4.34 | – | – | – | – | 5700 |
| N#CC1(NC(=O)[C@@H]2Cc3ccc(c(Cl)c3)OC/C=C/CCn3nc(cc3C3CC3)C(=O)N2)CC1 | 7.76 | 8.60 | 8.30 | 0.1 | 4.22 | 12100 | Active | – | – | – |
| CS(=O)(=O)c1ccc2c(c1)C(=O)N[C@H](C(=O)NC1(C#N)CC1)Cc1ccc(c(Cl)c1)OC/C=C/CO2 | 8.21 | 8.43 | 6.48 | 0.6 | < 4.00 | – | – | – | – | – |
| Cc1cc2nn1CC/C=C/COc1ccc(cc1Cl)C[C@@H](C(=O)NC1(C#N)CC1)NC2=O (mixture of isomers) | 7.28 | 7.39 | 8.22 | 0.8 | < 4.00 | – | – | – | – | – |
| N#CC1(NC(=O)[C@@H]2Cc3ccc(c(Cl)c3)OC/C=C/COc3cc(-c4cnn(C(F)F)c4)ccc3C(=O)N2)CC1 (mixture of isomers) | 8.27 | 8.13 | 6.47 | 1.4 | 4.35 | 132 | – | – | – | – |
| N#CC1(NC(=O)[C@@H]2Cc3ccc(c(Cl)c3)OC/C=C/COc3cc(-c4ccc(Cl)nc4)ccc3C(=O)N2)CC1 (mixture of isomers) | 8.52 | 8.14 | 6.47 | 2.4 | 5.19 | 19 | – | – | – | – |
| N#CC1(NC(=O)[C@@H]2Cc3ccc(c(Cl)c3)OC/C=C/Cn3c(=O)c(cc4cc(Cl)ccc43)C(=O)N2)CC1 (mixture of isomers) | 6.52 | 6.56 | 8.10 | 0.9 | 4.79 | 2020 | – | – | – | – |
